The text below walks through data of ChEMBL document CHEMBL1949649, “5-sulfonyl-benzimidazoles as selective CB2 agonists-part 2” (Bioorg Med Chem Lett, 2012).

Data set [1] can be described thus: Drug metabolism in human liver microsomes after 15 mins. It counts as ADME, Microsome. Conditions: read-out: Drug metabolism. On the technique in general: Microsomes from liver hold many membrane-bound enzymes, among them those of drug oxidation.
In data set [2] the target is Cannabinoid receptor 2 (Homo sapiens, UniProt P34972). Briefly: Agonist activity at human CB2 receptor. The format is functional.
Sequence of Cannabinoid receptor 2 (P34972 whole entry): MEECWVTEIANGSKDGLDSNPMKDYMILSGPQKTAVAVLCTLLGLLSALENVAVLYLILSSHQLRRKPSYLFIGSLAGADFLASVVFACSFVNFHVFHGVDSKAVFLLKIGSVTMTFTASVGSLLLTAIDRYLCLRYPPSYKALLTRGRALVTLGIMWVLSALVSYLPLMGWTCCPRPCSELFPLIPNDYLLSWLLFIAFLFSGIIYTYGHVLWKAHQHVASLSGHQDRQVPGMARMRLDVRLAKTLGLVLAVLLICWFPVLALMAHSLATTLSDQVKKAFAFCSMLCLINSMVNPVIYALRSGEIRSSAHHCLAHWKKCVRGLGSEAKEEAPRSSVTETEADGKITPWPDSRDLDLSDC
The target in data set [3] is Cannabinoid receptor 1 (Homo sapiens, UniProt P21554). Briefly: Agonist activity at human CB1 receptor. It counts as functional.
Sequence of Cannabinoid receptor 1 (P21554 whole entry): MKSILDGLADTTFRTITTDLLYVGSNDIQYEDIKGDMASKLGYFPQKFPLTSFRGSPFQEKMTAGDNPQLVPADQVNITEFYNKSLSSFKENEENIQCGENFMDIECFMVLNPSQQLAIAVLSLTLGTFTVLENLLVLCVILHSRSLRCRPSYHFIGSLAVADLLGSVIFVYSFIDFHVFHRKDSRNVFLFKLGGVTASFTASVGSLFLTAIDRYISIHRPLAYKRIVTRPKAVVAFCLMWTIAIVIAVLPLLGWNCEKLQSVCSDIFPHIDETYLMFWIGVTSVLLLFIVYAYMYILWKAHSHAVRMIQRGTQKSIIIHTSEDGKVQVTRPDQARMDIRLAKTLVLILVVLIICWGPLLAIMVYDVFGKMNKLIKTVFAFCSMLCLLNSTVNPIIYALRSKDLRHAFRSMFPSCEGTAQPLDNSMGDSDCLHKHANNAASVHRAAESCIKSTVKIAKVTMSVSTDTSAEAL
The test system of data set [4] is Rattus norvegicus. Briefly: Toxicity in rat assessed as decrease in body temperature at 10 mg/kg, ip by modified tetrad test. It counts as organism-based. On the set-up: dose 10 mg/kg, route intraperitoneal. Conditions: in vivo.
In data set [5] the test system is Rattus norvegicus. Description: Toxicity in rat chronic constriction injury-induced neuropathic pain model assessed as tolerance at 40 mg/kg/day, sc after 5 to 8 days. The format is organism-based. Details: route subcutaneous. Conditions: in vivo. An outline of the steps: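 Chronic constriction injury of rats (n = 7 per group); daily subcutaneous dosing over repeated days, with morphine as comparator. Cold allodynia read as lifting on a cold plate at 0 °C for 4 min.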

For data set [6], the system named is Rattus norvegicus. Briefly: Toxicity in rat assessed as appearance of flat body posture at 2.5 mg/kg, ip by modified tetrad test. The format is organism-based. Details: dose 2.5 mg/kg, route intraperitoneal. Conditions: in vivo.

A value given as a limit tells only on which side of the number the result lay.

In the case of `CC(=O)NCCc1cc(S(=O)(=O)c2ccc3c(c2)nc(C(C)(C)C)n3CC2CCOCC2)ccn1`, the metabolised at 0.25 h in data set [1] stood at 44%.

The EC50 is the concentration that produces a half-maximal response. Lower therefore signals higher potency in that assay. On to `CC(C)(C)c1nc2cc(S(=O)(=O)CCCC(F)(F)F)ccc2n1CC1CCNCC1`, for which the EC50 in data set [2] was 240 nM; in data set [3], over 10000 nM.

Consider `CC(=O)N1CCC(Cn2c(C(C)(C)C)nc3cc(S(=O)(=O)c4ccc(F)cc4)ccc32)CC1`, for which the figures for the concentration for a half-maximal effect (EC50) in data set [2] and in data set [3] were 2.9 nM and over 10000 nM, respectively. In addition, the Activity result in data set [4] is “Toxic”. Further, the metabolised at 0.25 h in data set [1] was determined as 8%.

Consider `CN1CC[C@]23c4c5ccc(O)c4O[C@H]2[C@@H](O)C=C[C@H]3[C@H]1C5` [MORPHINE], for which, in data set [5], the Activity entry was “Non-toxic”.

In the case of `COCCS(=O)(=O)c1ccc2c(c1)nc(C(C)(C)C)n2CC1CCN(C(C)=O)CC1`, the half-maximal effective concentration (EC50) in data set [3] is over 10000 nM.

In data set [2], `COCCCNc1cc(S(=O)(=O)c2ccc3c(c2)nc(C(C)(C)C)n3CC2CCOCC2)ccn1` showed an EC50 of 0.8 nM. For the same compound, the metabolised at 0.25 h in data set [1] worked out at 99%.

On to `CC(C)(C)c1nc2cc(S(=O)(=O)CCCC(F)(F)F)ccc2n1CC1CCOCC1`, for which the half-maximal effective concentration (EC50) in data set [2] stood at 1.1 nM; in data set [3], 320 nM. Besides, the Activity result in data set [4] and in data set [6] was “Toxic” throughout. Further, the metabolised at 0.25 h in data set [1] was 36%.

Regarding `CCS(=O)(=O)c1ccc2c(c1)nc(C(C)(C)C)n2CC1CCN(C(C)=O)CC1`, the EC50 in data set [2] is 8.4 nM; in data set [3], over 10000 nM. Besides, the metabolised at 0.25 h in data set [1] stood at 13%.

The compound `COCCCOc1cc(S(=O)(=O)c2ccc3c(c2)nc(C(C)(C)C)n3CC2CCOCC2)ccn1` returned a concentration giving a half-maximal response (EC50) in data set [2] of 0.5 nM. Moreover, the metabolised at 0.25 h in data set [1] stood at 100%.

In data set [2], `CC(C)(C)c1nc2cc(S(=O)(=O)c3ccnc(OCCCO)c3)ccc2n1CC1CCOCC1` showed an EC50 of 1.2 nM. Further, the metabolised at 0.25 h in data set [1] amounted to 40%.

`CCS(=O)(=O)c1ccc2c(c1)nc(C(C)(C)C)n2CC1CCS(=O)(=O)CC1`: the concentration for a half-maximal effect (EC50) in data set [2] was 28 nM; in data set [3], over 10000 nM.

In the case of `CC(=O)N1CCC(Cn2c(C(C)(C)C)nc3cc(S(=O)(=O)C4CCCC4)ccc32)CC1`, the half-maximal effective concentration (EC50) in data set [3] is over 10000 nM. In addition, the metabolised at 0.25 h in data set [1] amounted to 87%.

For the compound `CC(C)(C)c1nc2cc(S(=O)(=O)CC3CC3)ccc2n1CC1CCS(=O)(=O)CC1`, the EC50 came to 8.4 nM in data set [2] and 2680 nM in data set [3]. In data set [1], the metabolised at 0.25 h was 2%.

Consider `COCCOc1cc(S(=O)(=O)c2ccc3c(c2)nc(C(C)(C)C)n3CC2CCOCC2)ccn1`, for which, in data set [2], it took 1.3 nM to reach a half-maximal effect (EC50). Further, the metabolised at 0.25 h in data set [1] came out at 53%.

Take `CC(C)(C)c1nc2cc(S(=O)(=O)CCCC(F)(F)F)ccc2n1CC1CCN(C(=O)C(F)(F)F)CC1`: the concentration for a half-maximal effect (EC50) in data set [3] is over 10000 nM. Further, in data set [1], the metabolised at 0.25 h was determined as 20%.
